Values after ≈ are worked out from the molar mass of the structure shown. Active and inactive are the calls of the source. The rule behind the calls is not given here.
Legend:
Pseudomonas aeruginosa [1] = assay: Antibacterial activity against Pseudomonas aeruginosa PAO1 K767 after 18 to 24 hrs; format: functional
Outline: (§1)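 Broth MIC per CLSI guidelines in cation-adjusted Mueller Hinton broth. Compounds were dissolved and serially diluted in DMSO (carbapenems in water) before addition to plates. Incubation was at 37 °C for 18−24 h. MIC is the lowest concentration preventing visible growth. MIC50/MIC90 are the concentrations inhibiting 50% or 90% of isolates tested.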

Pseudomonas aeruginosa [2] = assay: Antibacterial activity against mexAB-oprM deficient Pseudomonas aeruginosa K1119 after 18 to 24 hrs; format: functional; outline: as §1
Pseudomonas aeruginosa [3] = assay: Antibacterial activity against hypersusceptible Pseudomonas aeruginosa Z61 after 18 to 24 hrs; format: functional; outline: as §1
Pseudomonas aeruginosa [4] = assay: Antibacterial activity against Pseudomonas aeruginosa NB52001 after 18 to 24 hrs; format: functional; outline: as §1
Pseudomonas aeruginosa [5] = assay: Antibacterial activity against Pseudomonas aeruginosa NB52096 after 18 to 24 hrs; format: functional; outline: as §1
Acinetobacter baumannii = assay: Antibacterial activity against Acinetobacter baumannii NB48015 after 18 to 24 hrs; format: functional; outline: as §1
Alcaligenes = assay: Antibacterial activity against Alcaligenes xylosus NB56002 after 18 to 24 hrs; format: functional; outline: as §1
Burkholderia cepacia = assay: Antibacterial activity against Burkholderia cepacia NB49016 after 18 to 24 hrs; format: functional; outline: as §1
[6] = system: Stenotrophomonas maltophilia; assay: Antibacterial activity against Stenotrophomonas maltophilia NB55011 after 18 to 24 hrs; format: functional; outline: as §1
Klebsiella aerogenes = assay: Antibacterial activity against Enterobacter aerogenes NB24004 after 18 to 24 hrs; format: functional; outline: as §1
Escherichia coli [7] = assay: Antibacterial activity against Escherichia coli NB27047 after 18 to 24 hrs; format: functional; outline: as §1
Klebsiella pneumoniae = assay: Antibacterial activity against Klebsiella pneumoniae NB29018 after 18 to 24 hrs; format: functional; outline: as §1
Klebsiella oxytoca = assay: Antibacterial activity against Klebsiella oxytoca NB30007 after 18 to 24 hrs; format: functional; outline: as §1
Proteus mirabilis = assay: Antibacterial activity against Proteus mirabilis NB32022 after 18 to 24 hrs; format: functional; outline: as §1
[8] = Solubility of the compound at pH 6.8 by high throughput screening assay; format: physicochemical; settings: buffer, read-out: solubility
[9] = Cytotoxicity against human K562 cells assessed as reduction in cell viability after 72 hrs by WST1 assay; format: cell-based
Outline: (§2)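 Cells were grown and assayed in medium with 10% heat-inactivated FBS and exposed to compound for 72 h. Metabolic activity was read as WST-1 cleavage to formazan at A450, with puromycin as positive control. CC50 (50% reduction in viability) was calculated from dose-response curves.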

[10] = Cytotoxicity against human HepG2 cells assessed as reduction in cell viability after 72 hrs by WST1 assay; format: cell-based; outline: as §2
Histone deacetylase 1 = Histone deacetylase 1 (Homo sapiens, UniProt Q13547); assay: Inhibition of human HDAC1
Histone deacetylase 2 = Histone deacetylase 2 (Homo sapiens, UniProt Q92769); assay: Inhibition of human HDAC2
Histone deacetylase 3 = Histone deacetylase 3 (Homo sapiens, UniProt O15379); assay: Inhibition of human HDAC3
Histone deacetylase 4 = Histone deacetylase 4 (Homo sapiens, UniProt P56524); assay: Inhibition of human HDAC4
Histone deacetylase 5 = Histone deacetylase 5 (Homo sapiens, UniProt Q9UQL6); assay: Inhibition of human HDAC5
[11] = molecular target: Protein deacetylase HDAC6 (Homo sapiens, UniProt Q9UBN7); assay: Inhibition of human HDAC6
Histone deacetylase 7 = Histone deacetylase 7 (Homo sapiens, UniProt Q8WUI4); assay: Inhibition of human HDAC7
Histone deacetylase 8 = Histone deacetylase 8 (Homo sapiens, UniProt Q9BY41); assay: Inhibition of human HDAC8
Histone deacetylase 9 = Histone deacetylase 9 (Homo sapiens, UniProt Q9UKV0); assay: Inhibition of human HDAC9
[12] = molecular target: Polyamine deacetylase HDAC10 (Homo sapiens, UniProt Q969S8); assay: Inhibition of human HDAC10
Histone deacetylase 11 = Histone deacetylase 11 (Homo sapiens, UniProt Q96DB2); assay: Inhibition of human HDAC11
[13] = Protein binding in mouse plasma; format: ADME, cell-free; settings: read-out: PPB (converted)
[14] = Protein binding in rat plasma; format: ADME, cell-free; settings: read-out: PPB (converted)
[15] = Protein binding in human plasma; format: ADME, cell-free; settings: read-out: PPB (converted)
Pseudomonas aeruginosa [16] = assay: Antibacterial activity against Pseudomonas aeruginosa clinical isolate after 18 to 24 hrs; format: functional
Escherichia coli [17] = assay: Antibacterial activity against efflux pump deficient Escherichia coli after 18 to 24 hrs; format: functional
Outline: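 MIC per CLSI guidelines. Strains grown in cation-adjusted Mueller Hinton broth. Compounds dissolved in DMSO and serially diluted in DMSO (carbapenems in water) before addition to microtiter plates. Incubation at 37 °C for 18−24 h. MIC is the lowest concentration preventing visible growth.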

Pseudomonas aeruginosa [18] = assay: Antibacterial activity against Pseudomonas aeruginosa ATCC 27853 in CD1 mouse thigh infection model assessed as reduction in bacterial burden in thigh at 160 to 320 mg/kg, iv administered at 2 hrs post infection measured after 24 hrs
Pseudomonas aeruginosa [19] = assay: Antibacterial activity against Pseudomonas aeruginosa clinical isolate infected in iv dosed BalbC mouse neutropenic model assessed as concentration required to show bacterial stasis in lung administered as bid at 2 and 8 hrs post infection measured after 24 hrs
Pseudomonas aeruginosa [20] = assay: Antibacterial activity against Pseudomonas aeruginosa clinical isolate infected in iv dosed BalbC mouse neutropenic model assessed as concentration required to show reduction in bacterial burden in lung of 2 log below stasis administered as bid at 2 and 8 hrs post infection measured after 24 hrs

Chain of Histone deacetylase 2 (Q92769 whole entry): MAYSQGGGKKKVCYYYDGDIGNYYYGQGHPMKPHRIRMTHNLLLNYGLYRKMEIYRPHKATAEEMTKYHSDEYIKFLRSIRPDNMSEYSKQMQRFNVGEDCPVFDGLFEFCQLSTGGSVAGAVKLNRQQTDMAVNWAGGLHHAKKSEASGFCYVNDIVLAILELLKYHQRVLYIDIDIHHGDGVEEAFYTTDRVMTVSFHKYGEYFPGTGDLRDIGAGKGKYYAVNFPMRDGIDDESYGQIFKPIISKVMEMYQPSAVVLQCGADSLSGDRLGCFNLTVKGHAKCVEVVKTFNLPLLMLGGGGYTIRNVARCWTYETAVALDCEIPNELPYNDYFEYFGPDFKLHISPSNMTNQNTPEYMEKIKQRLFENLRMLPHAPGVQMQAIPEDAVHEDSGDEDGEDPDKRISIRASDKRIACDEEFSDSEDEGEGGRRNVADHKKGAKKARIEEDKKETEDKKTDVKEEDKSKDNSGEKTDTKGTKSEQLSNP
Chain of Histone deacetylase 5 (Q9UQL6 whole entry): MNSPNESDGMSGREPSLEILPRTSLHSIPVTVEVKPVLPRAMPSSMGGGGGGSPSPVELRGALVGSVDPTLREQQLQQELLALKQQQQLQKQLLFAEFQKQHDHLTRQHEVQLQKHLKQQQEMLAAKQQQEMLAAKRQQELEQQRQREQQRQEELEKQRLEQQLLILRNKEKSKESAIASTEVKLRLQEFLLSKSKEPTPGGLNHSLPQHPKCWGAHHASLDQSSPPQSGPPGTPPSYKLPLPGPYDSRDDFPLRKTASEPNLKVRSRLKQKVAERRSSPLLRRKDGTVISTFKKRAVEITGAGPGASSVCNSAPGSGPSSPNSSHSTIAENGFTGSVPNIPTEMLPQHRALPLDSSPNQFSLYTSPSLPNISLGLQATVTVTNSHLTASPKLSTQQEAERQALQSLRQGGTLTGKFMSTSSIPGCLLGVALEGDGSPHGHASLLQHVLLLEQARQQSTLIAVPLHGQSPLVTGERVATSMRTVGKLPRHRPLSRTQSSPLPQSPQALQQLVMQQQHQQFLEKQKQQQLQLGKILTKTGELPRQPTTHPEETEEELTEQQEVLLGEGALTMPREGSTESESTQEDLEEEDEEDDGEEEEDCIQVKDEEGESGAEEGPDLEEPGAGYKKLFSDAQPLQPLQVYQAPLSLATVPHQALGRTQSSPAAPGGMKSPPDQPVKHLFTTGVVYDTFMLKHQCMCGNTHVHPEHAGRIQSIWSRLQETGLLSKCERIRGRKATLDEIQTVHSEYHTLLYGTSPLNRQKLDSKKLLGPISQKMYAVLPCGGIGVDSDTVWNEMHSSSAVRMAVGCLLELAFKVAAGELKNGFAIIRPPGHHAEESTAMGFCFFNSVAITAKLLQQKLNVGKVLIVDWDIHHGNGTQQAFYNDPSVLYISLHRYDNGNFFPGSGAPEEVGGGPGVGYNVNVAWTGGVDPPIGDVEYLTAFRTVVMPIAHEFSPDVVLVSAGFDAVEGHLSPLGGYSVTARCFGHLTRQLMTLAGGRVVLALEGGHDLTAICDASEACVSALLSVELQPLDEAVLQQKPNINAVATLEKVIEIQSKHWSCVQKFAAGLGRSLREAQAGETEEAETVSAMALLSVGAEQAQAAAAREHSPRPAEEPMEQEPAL
Chain of Protein deacetylase HDAC6 (Q9UBN7 whole entry): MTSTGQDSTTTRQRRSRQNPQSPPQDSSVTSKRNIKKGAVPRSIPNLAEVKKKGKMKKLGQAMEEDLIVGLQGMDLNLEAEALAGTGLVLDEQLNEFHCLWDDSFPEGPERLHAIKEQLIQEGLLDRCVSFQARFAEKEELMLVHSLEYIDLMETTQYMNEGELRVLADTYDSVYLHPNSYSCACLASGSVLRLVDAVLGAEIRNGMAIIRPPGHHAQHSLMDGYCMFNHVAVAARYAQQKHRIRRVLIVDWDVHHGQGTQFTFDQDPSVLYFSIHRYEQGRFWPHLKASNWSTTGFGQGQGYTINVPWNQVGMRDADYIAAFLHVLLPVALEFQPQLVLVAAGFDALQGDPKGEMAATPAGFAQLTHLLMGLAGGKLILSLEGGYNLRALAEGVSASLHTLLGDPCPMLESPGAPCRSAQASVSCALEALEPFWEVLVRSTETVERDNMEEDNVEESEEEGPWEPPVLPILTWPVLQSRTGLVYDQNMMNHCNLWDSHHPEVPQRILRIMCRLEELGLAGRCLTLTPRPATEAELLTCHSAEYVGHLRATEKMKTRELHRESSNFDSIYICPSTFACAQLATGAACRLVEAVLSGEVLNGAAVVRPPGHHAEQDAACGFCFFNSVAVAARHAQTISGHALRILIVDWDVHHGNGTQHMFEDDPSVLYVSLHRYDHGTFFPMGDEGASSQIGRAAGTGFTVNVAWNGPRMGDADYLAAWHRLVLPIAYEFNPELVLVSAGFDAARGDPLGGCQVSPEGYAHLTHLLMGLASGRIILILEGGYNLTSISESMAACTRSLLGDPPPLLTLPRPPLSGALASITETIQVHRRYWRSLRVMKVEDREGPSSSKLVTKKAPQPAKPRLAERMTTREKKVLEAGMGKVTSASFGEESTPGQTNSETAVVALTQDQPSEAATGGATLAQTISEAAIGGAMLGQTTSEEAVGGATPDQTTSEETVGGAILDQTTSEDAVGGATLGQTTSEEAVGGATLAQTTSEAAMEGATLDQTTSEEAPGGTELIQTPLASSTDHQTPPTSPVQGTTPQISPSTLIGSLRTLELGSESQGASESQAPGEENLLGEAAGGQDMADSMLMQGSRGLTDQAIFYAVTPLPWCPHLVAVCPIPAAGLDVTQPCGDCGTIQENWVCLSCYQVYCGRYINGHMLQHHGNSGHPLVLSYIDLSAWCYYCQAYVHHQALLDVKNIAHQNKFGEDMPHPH
Chain of Histone deacetylase 8 (Q9BY41 whole entry): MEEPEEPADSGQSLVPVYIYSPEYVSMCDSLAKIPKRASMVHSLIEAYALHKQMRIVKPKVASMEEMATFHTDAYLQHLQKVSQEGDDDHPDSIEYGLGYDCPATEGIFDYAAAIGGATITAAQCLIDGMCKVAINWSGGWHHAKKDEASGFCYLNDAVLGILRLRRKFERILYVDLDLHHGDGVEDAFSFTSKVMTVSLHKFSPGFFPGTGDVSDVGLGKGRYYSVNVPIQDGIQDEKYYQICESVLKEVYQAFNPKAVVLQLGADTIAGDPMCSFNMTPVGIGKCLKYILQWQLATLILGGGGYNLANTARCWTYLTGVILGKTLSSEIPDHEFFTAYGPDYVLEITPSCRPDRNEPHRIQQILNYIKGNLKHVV
Chain of Histone deacetylase 1 (Q13547 whole entry): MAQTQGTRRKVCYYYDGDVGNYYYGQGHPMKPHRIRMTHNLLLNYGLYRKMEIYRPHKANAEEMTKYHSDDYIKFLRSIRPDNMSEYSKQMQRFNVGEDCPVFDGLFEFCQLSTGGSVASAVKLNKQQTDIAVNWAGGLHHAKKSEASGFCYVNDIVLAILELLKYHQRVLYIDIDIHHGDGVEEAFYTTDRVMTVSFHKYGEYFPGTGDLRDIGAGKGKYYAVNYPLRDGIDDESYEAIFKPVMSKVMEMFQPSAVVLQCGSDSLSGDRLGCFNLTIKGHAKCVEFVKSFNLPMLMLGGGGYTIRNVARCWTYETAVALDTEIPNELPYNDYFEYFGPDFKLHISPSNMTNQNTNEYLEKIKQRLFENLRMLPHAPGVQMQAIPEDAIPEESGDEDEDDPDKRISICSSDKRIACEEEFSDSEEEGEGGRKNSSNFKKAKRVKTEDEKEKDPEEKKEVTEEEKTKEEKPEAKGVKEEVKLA
Chain of Histone deacetylase 4 (P56524 whole entry): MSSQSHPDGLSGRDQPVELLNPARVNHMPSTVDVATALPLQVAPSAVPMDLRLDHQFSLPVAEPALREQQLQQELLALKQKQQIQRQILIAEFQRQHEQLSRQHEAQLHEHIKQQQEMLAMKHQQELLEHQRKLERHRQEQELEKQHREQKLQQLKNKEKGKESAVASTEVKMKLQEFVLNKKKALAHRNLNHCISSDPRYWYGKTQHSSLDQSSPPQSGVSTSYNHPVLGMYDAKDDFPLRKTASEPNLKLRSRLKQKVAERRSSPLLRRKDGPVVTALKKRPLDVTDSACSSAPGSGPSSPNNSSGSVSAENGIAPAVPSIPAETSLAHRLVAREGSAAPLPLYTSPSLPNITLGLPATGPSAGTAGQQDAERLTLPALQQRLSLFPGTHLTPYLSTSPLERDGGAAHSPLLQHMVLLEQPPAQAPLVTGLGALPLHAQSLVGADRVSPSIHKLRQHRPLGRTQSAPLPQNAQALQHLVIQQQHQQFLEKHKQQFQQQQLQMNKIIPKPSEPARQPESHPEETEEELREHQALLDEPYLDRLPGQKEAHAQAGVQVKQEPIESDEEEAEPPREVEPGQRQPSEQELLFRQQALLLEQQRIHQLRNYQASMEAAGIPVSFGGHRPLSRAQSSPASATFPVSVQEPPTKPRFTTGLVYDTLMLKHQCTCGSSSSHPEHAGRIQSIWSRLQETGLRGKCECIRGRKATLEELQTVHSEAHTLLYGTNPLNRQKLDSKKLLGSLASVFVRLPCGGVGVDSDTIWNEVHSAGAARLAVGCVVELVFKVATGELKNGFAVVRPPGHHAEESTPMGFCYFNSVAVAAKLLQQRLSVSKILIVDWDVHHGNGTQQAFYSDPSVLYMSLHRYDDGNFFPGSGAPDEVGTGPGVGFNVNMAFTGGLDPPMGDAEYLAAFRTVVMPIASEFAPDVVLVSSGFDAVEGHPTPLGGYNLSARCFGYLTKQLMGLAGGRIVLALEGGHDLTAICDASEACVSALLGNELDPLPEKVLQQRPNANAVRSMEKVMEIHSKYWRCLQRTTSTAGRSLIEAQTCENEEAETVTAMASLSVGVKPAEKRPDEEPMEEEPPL

## CC#CCOc1ccc(C(=O)N[C@H](C(=O)NO)C(C)(C)N)cc1
Pseudomonas aeruginosa [1]
  MIC: 0.5 µg/mL (≈ 1.57 µM)
Pseudomonas aeruginosa [2]
  MIC: 0.06 µg/mL (≈ 0.188 µM)
Pseudomonas aeruginosa [3]
  MIC: 0.25 µg/mL (≈ 0.783 µM)
Pseudomonas aeruginosa [4]
  MIC: 1 µg/mL (≈ 3.13 µM)
Pseudomonas aeruginosa [5]
  MIC: 2 µg/mL (≈ 6.26 µM)
Acinetobacter baumannii
  MIC: > 128 µg/mL
Alcaligenes
  MIC: 16 µg/mL (≈ 50.1 µM)
Burkholderia cepacia
  MIC: 32 µg/mL (≈ 100 µM)
[6]
  MIC: 32 µg/mL (≈ 100 µM)
Klebsiella aerogenes
  MIC: > 128 µg/mL
Escherichia coli [7]
  MIC: 64 µg/mL (≈ 200 µM)
Klebsiella pneumoniae
  MIC: 16 µg/mL (≈ 50.1 µM)
Klebsiella oxytoca
  MIC: 16 µg/mL (≈ 50.1 µM)
Proteus mirabilis
  MIC: 64 µg/mL (≈ 200 µM)
[8]
  solubility: > 327 µg/mL
[9]
  CC50 at 72 h: > 295 µM
[10]
  CC50 at 72 h: > 295 µM
Histone deacetylase 1
  IC50: > 30 µM
Histone deacetylase 2
  IC50: > 30 µM
Histone deacetylase 3
  IC50: > 30 µM
Histone deacetylase 4
  IC50: > 30 µM
Histone deacetylase 5
  IC50: > 30 µM
[11]
  IC50: > 30 µM
Histone deacetylase 7
  IC50: > 30 µM
Histone deacetylase 8
  IC50: > 30 µM
Histone deacetylase 9
  IC50: > 30 µM
[12]
  IC50: > 30 µM
Histone deacetylase 11
  IC50: > 30 µM
[13]
  fraction unbound: 0.772
[14]
  fraction unbound: 0.779
[15]
  fraction unbound: 0.193
Pseudomonas aeruginosa [16]
  MIC50: 1 µg/mL (≈ 3.13 µM)
  MIC90: 2 µg/mL (≈ 6.26 µM)
Escherichia coli [17]
  MIC: 1 to 2 µg/mL (≈ 3.13 to 6.26 µM)
Pseudomonas aeruginosa [18]
  Activity: Active
Pseudomonas aeruginosa [19]
  Activity: 7.1 mg/kg/day
Pseudomonas aeruginosa [20]
  Activity: 20 mg/kg/day
